Molecules are shown by their SMILES. The source made the active and inactive calls. No cut-off for these calls is given here.

Data on 30 molecules can be found in ChEMBL document CHEMBL1140699, “Stereospecific high-affinity TRPV1 antagonists: chiral N-(2-benzyl-3-pivaloyloxypropyl) 2-[4-(methylsulfonylamino)phenyl]propionamide analogues” (J Med Chem, 2008).

Transient receptor potential cation channel subfamily V member 1 (Rattus norvegicus), sequence (O35433 whole entry): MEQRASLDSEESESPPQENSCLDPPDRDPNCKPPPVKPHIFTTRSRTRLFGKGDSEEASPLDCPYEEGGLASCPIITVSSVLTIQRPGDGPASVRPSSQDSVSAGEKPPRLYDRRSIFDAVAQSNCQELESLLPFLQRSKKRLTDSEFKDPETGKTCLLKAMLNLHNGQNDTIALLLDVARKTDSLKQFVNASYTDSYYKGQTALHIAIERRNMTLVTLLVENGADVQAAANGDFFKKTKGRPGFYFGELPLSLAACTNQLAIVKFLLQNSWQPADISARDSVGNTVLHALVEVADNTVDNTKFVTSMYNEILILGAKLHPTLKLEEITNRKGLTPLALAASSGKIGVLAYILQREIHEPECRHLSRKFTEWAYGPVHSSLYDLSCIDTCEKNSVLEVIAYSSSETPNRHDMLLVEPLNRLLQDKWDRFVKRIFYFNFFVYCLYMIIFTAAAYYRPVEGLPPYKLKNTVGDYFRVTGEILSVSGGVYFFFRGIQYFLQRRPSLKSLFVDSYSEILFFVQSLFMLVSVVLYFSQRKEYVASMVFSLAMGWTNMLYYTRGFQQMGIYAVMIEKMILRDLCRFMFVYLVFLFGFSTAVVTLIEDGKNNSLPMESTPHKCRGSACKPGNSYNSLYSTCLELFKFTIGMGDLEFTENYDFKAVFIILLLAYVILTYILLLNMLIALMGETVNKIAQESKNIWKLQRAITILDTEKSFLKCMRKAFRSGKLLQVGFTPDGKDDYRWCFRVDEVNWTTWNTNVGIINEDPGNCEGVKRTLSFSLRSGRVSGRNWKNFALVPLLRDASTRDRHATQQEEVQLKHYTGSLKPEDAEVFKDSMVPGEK
T1 sequence (O35433 whole entry): as above

The first experiment has as its target T1, Transient receptor potential cation channel subfamily V member 1 (Rattus norvegicus, UniProt O35433). The experiment in a line: Displacement of [3H]RTX from rat TRPV1 receptor expressed in CHO cells. Format: cell-based. The gist of the method: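 Competitive binding against [3H]resiniferatoxin in CHO cells heterologously expressing rat TRPV1 (CHO/VR1). Affinity reported as Ki.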
(In general: Displacement assays read how much labelled ligand stays bound in the presence of the test substance.)
The Ki is a dissociation constant, usually derived from enzyme kinetics or from competition with a known ligand. As for `C[C@H](C(=O)NC[C@H](COC(=O)C(C)(C)C)Cc1ccc(C(C)(C)C)cc1)c1ccc(NS(C)(=O)=O)c(F)c1`, the affinity, expressed as Ki, was 4.12 nM.

The molecule `C[C@H](C(=O)NC[C@@H](COC(=O)C(C)(C)C)Cc1ccccc1)c1ccc(NS(C)(=O)=O)c(F)c1` came in with a Ki of 16.5 nM.

Molecule `C[C@H](C(=O)NC[C@@H](COC(=O)C(C)(C)C)Cc1ccc(C(C)(C)C)cc1)c1ccc(NS(C)(=O)=O)c(F)c1` gave a Ki of 6.26 nM.

In turn, `Cc1ccc(CC(CNC(=O)C(C)(C)c2ccc(NS(C)(=O)=O)c(F)c2)COC(=O)C(C)(C)C)cc1C` (configuration not stated) yielded a Ki of 280 nM.

`C=C(C)[C@]12C[C@@H](C)[C@@]34O[C@](Cc5ccccc5)(O[C@@H]1[C@@H]3C=C(COC(=O)Cc1cc(I)c(O)c(OC)c1)C[C@]1(O)C(=O)C(C)=C[C@@H]41)O2` [IODORESINIFERATOXIN]: the affinity, expressed as Ki, was 0.61 nM.

Another experiment addresses Transient receptor potential cation channel subfamily V member 1 (Rattus norvegicus) (UniProt O35433). The experiment in a line: Agonist activity at rat TRPV1 receptor expressed in CHO cells assessed as calcium 45 uptake at 30 uM. The format is functional, cell-based. The essentials:
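45Ca2+ uptake in CHO cells heterologously expressing rat TRPV1 (CHO/VR1). Compounds tested for agonism at 30 µM and scored as not effective or weakly effective. Results from 1–5 experiments.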
On to `Oc1cc2c(cc1O)CN(C(=S)NCCc1ccc(Cl)cc1)CCC2`, for which the outcome was inactive.

With `Cc1ccc(CC(CNC(=O)C(C)c2ccc(NS(C)(=O)=O)c(F)c2)COC(=O)C(C)(C)C)cc1C` (configuration not stated), the outcome was inactive.

As for `CC(C(=O)NCC(COC(=O)C(C)(C)C)Cc1ccc(C(C)(C)C)cc1)c1ccc(NS(C)(=O)=O)cc1` (configuration not stated), the result was inactive.

For the molecule `C[C@H](C(=O)NC[C@H](COC(=O)C(C)(C)C)Cc1ccc(C(C)(C)C)cc1)c1ccc(NS(C)(=O)=O)c(F)c1`, the result was inactive.

In the case of `C[C@H](C(=O)NC[C@@H](COC(=O)C(C)(C)C)Cc1ccccc1)c1ccc(NS(C)(=O)=O)c(F)c1`, the result was inactive.

With `Cc1ccc(CC(CNC(=O)C(C)c2ccc(NS(C)(=O)=O)cc2)COC(=O)C(C)(C)C)cc1C` (configuration not stated), the result was inactive.

Turning to `C[C@@H](C(=O)NC[C@H](COC(=O)C(C)(C)C)Cc1ccc(C(C)(C)C)cc1)c1ccc(NS(C)(=O)=O)c(F)c1`, the result was inactive.

On to `Cc1ccc(CC(CNC(=S)NCc2ccc(NS(C)(=O)=O)c(F)c2)COC(=O)C(C)(C)C)cc1C` (configuration not stated), for which the result was inactive.

Regarding `Cc1ccc(CC(CNC(=O)C(C)(C)c2ccc(NS(C)(=O)=O)cc2)COC(=O)C(C)(C)C)cc1C` (configuration not stated), the outcome was inactive.

As for `COc1cc(C2(C(=O)NCC(COC(=O)C(C)(C)C)Cc3ccc(C)c(C)c3)CC2)ccc1NS(C)(=O)=O` (configuration not stated), the outcome was inactive.

In the case of `Cc1ccc(CC(CNC(=O)C2(c3ccc(NS(C)(=O)=O)c(F)c3)CC2)COC(=O)C(C)(C)C)cc1C` (configuration not stated), the outcome was inactive.

In the case of `C[C@H](C(=O)NC[C@@H](COC(=O)C(C)(C)C)Cc1ccc(C(C)(C)C)cc1)c1ccc(NS(C)(=O)=O)c(F)c1`, the outcome was inactive.

Take `C[C@H](C(=O)NC[C@@H](COC(=O)C(C)(C)C)Cc1ccc(C(C)(C)C)cc1)c1ccc(NS(C)(=O)=O)c(Cl)c1`: the result was inactive.

Turning to `C[C@@H](C(=O)NC[C@@H](COC(=O)C(C)(C)C)Cc1ccccc1)c1ccc(NS(C)(=O)=O)c(F)c1`, the outcome was inactive.

Regarding `COc1cc(C(C)(C)C(=O)NCC(COC(=O)C(C)(C)C)Cc2ccc(C)c(C)c2)ccc1NS(C)(=O)=O` (configuration not stated), the result was inactive.

As for `Cc1ccc(CC(CNC(=O)C2(c3ccc(NS(C)(=O)=O)cc3)CC2)COC(=O)C(C)(C)C)cc1C` (configuration not stated), the outcome was inactive.

In the case of `C[C@@H](C(=O)NC[C@H](COC(=O)C(C)(C)C)Cc1ccccc1)c1ccc(NS(C)(=O)=O)c(F)c1`, the result was inactive.

For `Cc1ccc(CC(CNC(=O)C(C)(C)c2ccc(NS(C)(=O)=O)c(F)c2)COC(=O)C(C)(C)C)cc1C` (configuration not stated), the result was inactive.

Consider `C[C@H](C(=O)NC[C@H](COC(=O)C(C)(C)C)Cc1ccccc1)c1ccc(NS(C)(=O)=O)c(F)c1`, for which the outcome was inactive.

On to `C=C(C)[C@]12C[C@@H](C)[C@@]34O[C@](Cc5ccccc5)(O[C@@H]1[C@@H]3C=C(COC(=O)Cc1cc(I)c(O)c(OC)c1)C[C@]1(O)C(=O)C(C)=C[C@@H]41)O2` [IODORESINIFERATOXIN], for which the result was inactive.

In the case of `C[C@H](C(=O)NC[C@H](COC(=O)C(C)(C)C)Cc1ccc(C(C)(C)C)cc1)c1ccc(NS(C)(=O)=O)c(Cl)c1`, the result was inactive.

A further experiment shares this target. The experiment in a line: Agonist activity at rat TRPV1 receptor expressed in CHO cells assessed as calcium 45 uptake relative to 300 nM capsaicin. The format is functional, cell-based.
`COc1cc(C(C)C(=O)NCC(COC(=O)C(C)(C)C)Cc2ccc(C(C)(C)C)cc2)ccc1NS(C)(=O)=O` (configuration not stated): the Activity came out at 40%.

As to `Cc1ccc(CC(CNC(=O)C(C)c2ccc(NS(C)(=O)=O)c(Cl)c2)COC(=O)C(C)(C)C)cc1C` (configuration not stated), the Activity worked out at 16%.

Take `COc1cc(C(C)C(=O)NCC(COC(=O)C(C)(C)C)Cc2ccc(C)c(C)c2)ccc1NS(C)(=O)=O` (configuration not stated): the Activity was 10%.

With `CC(C(=O)NCC(COC(=O)C(C)(C)C)Cc1ccc(C(C)(C)C)cc1)c1ccc(NS(C)(=O)=O)c(F)c1` (configuration not stated), the Activity worked out at 8%.

With `C[C@@H](C(=O)NC[C@@H](COC(=O)C(C)(C)C)Cc1ccc(C(C)(C)C)cc1)c1ccc(NS(C)(=O)=O)c(F)c1`, the Activity was determined as 9%.

`CC(C)(C)C(=O)OCC(CNC(=O)Cc1ccc(NS(C)(=O)=O)c(F)c1)Cc1ccc(C(C)(C)C)cc1` (configuration not stated): the Activity amounted to 7%.

Turning to `CC(C)(C)C(=O)OCC(CNC(=S)NCc1ccc(NS(C)(=O)=O)c(F)c1)Cc1ccc(C(C)(C)C)cc1` (configuration not stated), the Activity was 5%.

Another experiment shares this target. The experiment in a line: (§1) Antagonist activity at rat TRPV1 receptor expressed in CHO cells assessed as calcium 45 uptake. Format: functional, cell-based.
On to `COc1cc(C(C)C(=O)NCC(COC(=O)C(C)(C)C)Cc2ccc(C(C)(C)C)cc2)ccc1NS(C)(=O)=O` (configuration not stated), for which the outcome was inactive.

In another experiment the target is T1, Transient receptor potential cation channel subfamily V member 1. The description is as §1. The format is functional, cell-based.
Consider `CC(C)(C)C(=O)OCC(CNC(=O)Cc1ccc(NS(C)(=O)=O)c(F)c1)Cc1ccc(C(C)(C)C)cc1` (configuration not stated), for which the Ki turned out to be 440 nM.

Consider `C=C(C)[C@]12C[C@@H](C)[C@@]34O[C@](Cc5ccccc5)(O[C@@H]1[C@@H]3C=C(COC(=O)Cc1cc(I)c(O)c(OC)c1)C[C@]1(O)C(=O)C(C)=C[C@@H]41)O2` [IODORESINIFERATOXIN], for which the inhibition constant Ki was 12.2 nM.

`CC(C)(C)C(=O)OCC(CNC(=S)NCc1ccc(NS(C)(=O)=O)c(F)c1)Cc1ccc(C(C)(C)C)cc1` (configuration not stated): the Ki turned out to be 52 nM.

The target of another experiment is Transient receptor potential cation channel subfamily V member 1 (Rattus norvegicus) (UniProt O35433). In words: Antagonist activity at rat TRPV1 receptor expressed in CHO cells assessed as capsaicin-induced calcium 45 uptake. Details: concentration or dose not given beside the values. Format: functional, cell-based. The essentials:
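Chinese hamster ovary cells heterologously expressing rat TRPV1 (CHO/VR1). Compounds were tested as antagonists of 150 nM capsaicin-induced ⁴⁵Ca²⁺ uptake. Antagonism was reported as Ki, with activity scored at 30 µM where potency was low. Results come from 1–5 experiments.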
In the case of `CC(C(=O)NCC(COC(=O)C(C)(C)C)Cc1ccc(C(C)(C)C)cc1)c1ccc(NS(C)(=O)=O)c(Cl)c1` (configuration not stated), the Activity was 61%.

Turning to `Cc1ccc(CC(CNC(=O)Cc2ccc(NS(C)(=O)=O)c(F)c2)COC(=O)C(C)(C)C)cc1C` (configuration not stated), the Activity was 71%.

As for `COc1cc(C(C)C(=O)NCC(COC(=O)C(C)(C)C)Cc2ccc(C)c(C)c2)ccc1NS(C)(=O)=O` (configuration not stated), the Activity is 63%.

As for `CC(C(=O)NCC(COC(=O)C(C)(C)C)Cc1ccc(C(C)(C)C)cc1)c1ccc(NS(C)(=O)=O)c(F)c1` (configuration not stated), the Activity worked out at 95%.

In the case of `CC(C)(C)C(=O)OCC(CNC(=O)Cc1ccc(NS(C)(=O)=O)c(F)c1)Cc1ccc(C(C)(C)C)cc1` (configuration not stated), the Activity amounted to 56%.
